# Assay outcomes (PubChem BioAssay)
# Compounds with a hit are over-represented: about 2.1% of the library has one in this group of screens.
# APJ antag – APJ receptor antagonism; P35414; CHO-K1 APJ beta-arrestin complementation, luminescence; inhibition, % at 20 µM; 330,000 tested, 0.32% active; AID 2521;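 active = inhibition above about 40% at 20 µM, limit read from the data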;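 note: cells challenged with 10 nM apelin-13 agonist together with compound; plate controls were apelin-13 plus DMSO wells for no effect and DMSO wells lacking apelin-13 for full effect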
# Target sequence (P35414 whole entry, looked up): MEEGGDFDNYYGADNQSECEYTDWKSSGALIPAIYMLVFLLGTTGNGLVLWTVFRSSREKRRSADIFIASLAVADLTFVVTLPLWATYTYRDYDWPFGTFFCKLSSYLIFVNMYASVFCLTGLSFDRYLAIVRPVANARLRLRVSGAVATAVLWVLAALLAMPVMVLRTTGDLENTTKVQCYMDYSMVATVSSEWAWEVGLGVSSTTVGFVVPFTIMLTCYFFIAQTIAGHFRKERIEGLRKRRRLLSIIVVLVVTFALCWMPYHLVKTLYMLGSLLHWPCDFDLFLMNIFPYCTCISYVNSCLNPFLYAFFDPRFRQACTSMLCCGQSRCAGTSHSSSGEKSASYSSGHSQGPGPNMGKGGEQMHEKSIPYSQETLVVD
# APJ agonist – activates the human apelin receptor APJ; 330,000 tested, 0.11% active; activation, % at 20 µM; AID 2520; P35414; CHO-K1 APJ PathHunter beta-arrestin, luminescence; 0% DMSO wells, 100% apelin;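 active = activation more than six SD over the plate average, tested at 20 µM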;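 note: 0% = DMSO alone and 100% = apelin-13 at 10 nM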
#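 Assay system: CHO-K1 cells stably expressing ProLink-tagged human APJ and arrestin–beta-gal acceptor. Compound dosing: 20 µM single point, 1% DMSO. Times: 16-18 h seeding, 90 min dark compound exposure, 60 min detection. Detection: beta-gal luminescence. Evaluation: APJ–arrestin association signal. Controls: negative DMSO alone, positive Apelin-13 at 10 nM.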
# EBI2 antag – blocks human EBI2 receptor beta-arrestin signaling; EBI2 beta-arrestin recruitment, luminescence, 7a,25-OHC stimulated; inhibition, % at 5 µM; 360,000 tested, 0.81% active; AID 651636; in the data active = inhibition above about 38%;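 note: enzyme fragment complementation signal reports receptor beta-arrestin coupling in cells; 0% = agonist plus DMSO wells and 100% = wells without agonist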
# CCR6 antag – antagonists of human CCR6 receptor. P51684. CHO-K1 CCR6 PathHunter beta-arrestin, luminescence, CCL20-stimulated. inhibition, % at 20 µM. 340,000 tested, 0.49% active;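 active = compounds whose inhibition of the agonist-driven luminescence signal at 20 µM reaches about 50%, limit read from the data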;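 note: cells stimulated with CCL20 at 14 nM final; plate controls were DMSO with CCL20 for no effect and DMSO without agonist for full effect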
# m5-HT2A agonist – mouse HTR2A agonism via beta-arrestin recruitment; AID 624169; activation, % at 7.6 µM; P35363; CHO-K1 mHTR2A beta-arrestin complementation, luminescence; percent of 30 µM serotonin response; 360,000 tested, 0.66% active;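 active = activation above a run cutoff, the mean activation of all tested compounds plus 3 SD, cut at about 14% in these data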;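 note: 0% = plate median of compound wells and 100% = 30 µM serotonin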
# CXCR6 block – CXCR6 (human) receptor inhibition. CHO-K1 PathHunter CXCR6 beta-arrestin, luminescence. inhibition, % at 20 µM. AID 602244. O00574. 360,000 tested, 0.36% active; in the data active = inhibition above about 34%, passing the limit was not always enough;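 note: antagonist mode with CXCL16 agonist at 10 nM final; 0% = 10 nM CXCL16 with DMSO and 100% = unstimulated wells without agonist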
# MOR ag counter – activates human mu opioid receptor in HTR2A counterscreen | shares compounds with m5-HT2A agonist | activation, % at 9.3 µM | AID 624380 | 2,300 tested, 5.3% active | U2OS OPRM1 beta-arrestin PathHunter, luminescence; DMSO 0%, DAMGO 9.3 µM 100%;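 active = mean activation above the mean of DMSO-only wells plus 3 SD, cut at about 0.5% in these data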
# HTR2A ag conf – mouse HTR2A agonism confirmed. shares compounds with m5-HT2A agonist. CHO-K1 PathHunter beta-arrestin recruitment, luminescence; DMSO 0%, 30 µM serotonin 100%. activation, % at 7.6 µM. 2,300 tested, 19% active. AID 624381;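 active = mean activation across triplicates above the hit threshold derived in the original primary screen, cut at about 15% in these data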
# An asterisk follows results filed as active; nt = no result shown.
SMILES,APJ antag,APJ agonist,EBI2 antag,CCR6 antag,m5-HT2A agonist,CXCR6 block,MOR ag counter,HTR2A ag conf
COC(=O)C1=C(c2c(C)noc2C)C[C@@H]2CC[C@H]1N2C(=O)N1CCCCC1,-1,-5,-2,1,5,4,nt,nt
CC(C)=CCC12CN3CCN(CC(C3)C1=O)C2,0,0,4,-4,-4,0,nt,nt
Clc1cccc(CNCCc2ccc3c(c2)OCO3)c1,13,-1,-13,8,32*,-3,0,8
O=C(CCCc1ccccc1)NCCc1cnc[nH]1,9,-3,0,9,1,4,nt,nt
CCCN(CCC)C1CCc2cccc(O)c2C1 (stereo not given),-4,-3,-4,-2,53*,-4,-1,92*
CC(Cc1ccccc1)NC(=O)/C=C/c1ccc(Cl)cc1 (stereo not given),2,-4,40,16,-6,8,nt,nt
COP(=O)(OC)C(NC(=O)/C=C/c1ccccc1)C(Cl)(Cl)Cl (stereo not given),6,-4,-6,2,19*,0,-1,-2
Clc1cccc(Cl)c1CN1CCN(c2ccccc2)CC1,8,1,14,5,-1,-3,nt,nt
C[C@]12CCC3C(CC[C@H]4C[C@H](O)[C@H](O)C[C@]34C)C1CC[C@@H]2O (stereo not given in full),nt,nt,4,7,-3,-3,nt,nt
COC(=O)C1=C(c2ccc(-c3ccccc3)c(F)c2)C[C@@H]2CC[C@H]1N2C(=O)NCc1cccc2ccccc12,3,-4,4,3,2,4,nt,nt
NCCc1c[nH]c2ccccc12,-33,-3,6,3,10,-9,nt,nt
c1ccc(-c2nnc(C3CC(c4cccnc4)=NO3)o2)cc1 (stereo not given),20,-2,-16,4,3,-2,nt,nt
CCCCc1ccc2[nH]cc(CCN)c2c1,-26,9,-14,-11,26*,-8,0,50*
CCCn1c(C)c(C(=O)c2cccc3ccccc23)c2ccccc21,0,-5,19,25,0,5,nt,nt
Fc1ccccc1CNCCc1c[nH]c2ccccc12,10,-2,1,6,19*,-5,0,24*
Cc1ccc(S(=O)(=O)N(c2cc(Cl)c(O)c(Cl)c2)P(=O)(OC(C)C)OC(C)C)cc1,1,-1,-12,9,5,-3,nt,nt
CN(C)P(=O)(C(Cl)=C(N1CCCCC1)N1CCCCC1)N(C)C,17,0,-3,7,0,5,nt,nt
CC12CCC3C(CC=C4CC(O)CCC43C)C1CC(=CN1CCOCC1)C2=O (stereo not given),nt,nt,2,2,0,0,nt,nt
COc1cccc(CCNCc2c(F)cccc2F)c1,17,-2,0,13,21*,-11,-1,3
Fc1ccc(CCNCc2cccc(Cl)c2)cc1,18,-4,-5,11,24*,-6,0,7
C[C@@H]1O[C@@H](O[C@@H]2C=C3CCC4C(CC[C@]5(C)[C@@H](c6ccc(=O)oc6)CC[C@]45O)[C@@]3(C)CC2)[C@H](O)[C@H](O)[C@H]1O (stereo not given in full),-8,11,-48,-23,16*,-9,7.7*,28*
CC1=C[C@@H]2c3cccc4[nH]cc(c34)C[C@H]2N(C)C1,-14,2,0,-1,28*,-4,0.8*,144*
O=C(C1CCCN(c2nnc(-n3cccc3)s2)C1)N1CCC2(CC1)OCCO2 (stereo not given),2,1,0,-14,8,-2,nt,nt
COc1ccccc1N(CC(=O)NC1CCCCC1)C(=O)c1cnn(C(C)C)c1,0,0,-10,-6,1,1,nt,nt
CCCN(CCC)C1CCc2ccc(O)cc2C1 (stereo not given),-5,-3,0,14,60*,10,0,179*
SMILES,APJ antag,APJ agonist,EBI2 antag,CCR6 antag,m5-HT2A agonist,CXCR6 block,MOR ag counter,HTR2A ag conf
COc1ccc(CCNCc2cccn2C)cc1,-33,2,4,4,28*,-2,0.5*,17*
CNc1cc(N2CCNCC2)ccc1[N+](=O)[O-],-3,1,-9,1,14,9,nt,nt
COc1ccc(CCNCc2ccsc2)cc1OC,-1,-2,2,8,19*,0,-1,10
O=C(O)C(Cl)(Cl)Cl,18,-1,2,-7,23*,0,0,4
C[C@@H]1O[C@@H](O[C@@H]2C=C3CC[C@@H]4C(CC[C@]5(C)[C@@H](c6ccc(=O)oc6)CC[C@]45O)[C@@]3(C)CC2)[C@H](O)[C@H](O)[C@H]1O (stereo not given in full),5,-2,-13,-19,18*,-14,6.3*,9
N#CC1=C(N)Oc2c(c(=O)oc3ccccc23)C1c1ccc(OC(=O)N2CCOCC2)cc1 (stereo not given),0,-3,0,2,4,4,nt,nt
COc1cccc(CNCCc2ccc(F)cc2)c1,14,-4,4,11,8,1,nt,nt
O=[N+]([O-])c1ccc(N2CCNCC2)cc1Sc1ccccn1,10,-5,-6,9,25*,2,-1,10
Fc1ccccc1CNCCc1ccc2c(c1)OCO2,4,2,6,5,21*,2,-1,13
Clc1ccc2[nH]c3c(c2c1)CCNC3,-10,-1,-19,9,16*,-11,0,9
O=C(c1c[nH]cc1-c1ccccc1)c1cccc2ccccc12,10,-3,2,11,20*,0,0,6
CCCCCCCSc1cc(OC)c(CCNC)cc1OC,-18,-2,-3,39,46*,15,0,17*
O=C(NCc1cccnc1)C(Cl)(Cl)Cl,5,1,-1,-1,24*,0,-1,-4
COc1cccc(CNCCc2c[nH]c3ccccc23)c1,-4,-4,6,3,32*,-2,0,34*
Cn1c(=O)cc(SCC(=O)N2CCC3(CC2)OCCO3)c2ccc(Cl)cc21,-3,-11,-3,-2,16*,0,0,-1
CC(N)Cc1c[nH]c2ccc(Cl)cc12 (stereo not given),-15,-2,-14,4,80*,-5,0,55*
COC(=O)C1=C(c2ccc(OC)c(OC)c2)C[C@@H]2CC[C@H]1N2C(=O)N1CCc2cc(OC)c(OC)cc2C1,7,-3,-11,1,8,-3,nt,nt
Cn1cccc1CNCCc1ccccc1,15,1,nt,nt,nt,nt,nt,nt
COc1ccc(-[n+]2c(-c3ccccc3)cc(-c3ccccc3)cc2-c2ccccc2)cc1,12,-3,nt,4,nt,nt,nt,nt
